Series [1] deals with SMN2 expression. The series is described as follows: SMN2-luciferase reporter assay. It is filed as cell-based. Particulars: for activity in the luciferase reporter assay (in words): SAR statements in the text. In short, it runs like this: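 Reporter cells carrying the SMN2-luciferase construct were exposed to test compound at 0.1–50 μM, with DMSO (0.1%) controls. Luciferase signal gave dose-response curves, from which EC50 and percent maximum increase in SMN2 expression were taken. Values are mean ± S.E.M.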
A general note: Reporter assays use an easily measured gene product as a stand-in for the process of interest.

The subject of series [2] is SMN-luciferase reporter transcripts. The series is described as follows: qRT-PCR analysis of SMN-luciferase reporter transcripts. As to conditions: 24 hours required for full activation. It is filed as cell-based. In general terms: Quantitative PCR measures a nucleic acid by following its amplification.
The nature of series [3]: stability in mouse microsomes. Format: in vitro ADME.
The subject of series [4] is SMN1-luciferase construct. The series is described as follows: SMN1-luciferase construct expression. It is filed as cell-based.
A further series in a line: aqueous solubility. It is filed as physicochemical.
The test system of the next series is SMNΔ7 mice. The series is described as follows: preliminary efficacy study in SMNΔ7 mice. As to conditions: 20 mg/kg i.p. once daily from PND 2, compared to vehicle. It is filed as in vivo, mouse.
Series [5] has as its system SMN2 expression. Particulars: hit compounds from high-throughput screening; cited from earlier work.

“Also recorded” adds a separate entry of the source.

As to `COc1ccc2c(c1OC)C(c1cc(Br)ccc1F)CC(=O)N2` (centres unmarked) [5a], in the series with SMN2 expression [1], the “activity in the luciferase reporter assay (in words)” value (from here on “activity”) is given as “complete loss of activity”.

For `COc1cc2c(c(OC)c1)C(c1cc(Br)ccc1F)CC(=O)N2` (centres unmarked) [5b], the “activity” value with SMN2 expression [1] was “complete loss of activity”.

Take `COc1cc2c(c(OC)c1OC)C(c1ccccc1F)CC(=O)N2` (centres unmarked) [5c]: in the series on SMN2 expression [1], the EC50 (in general, the concentration at which the effect is half-maximal) is greater than 50 µM and the “activity” value was “complete loss in activity”.

As to `COc1cc2c(c(OC)c1OC)C(c1cccc(Br)c1)CC(=O)N2` (centres unmarked) [5d], in the series with SMN2 expression [1], the EC50 was greater than 50 µM and the “activity” value is “complete loss in activity”.

For `COc1cc2c(c(OC)c1OC)C(c1cc(F)ccc1F)CC(=O)N2` (centres unmarked) [5f], in the series with SMN2 expression [1], the EC50 is greater than 50 µM and the “activity” value is recorded as “not active”.

With `COc1cc2c(c(OC)c1OC)C(c1cc(C#N)ccc1F)CC(=O)N2` (centres unmarked) [5g], in the series on SMN2 expression [1], the EC50 was greater than 50 µM and the “activity” value is given as “not active”.

Regarding `COc1cc2c(c(OC)c1OC)C(c1cc([N+](=O)[O-])ccc1F)CC(=O)N2` (centres unmarked) [5h], in the series with SMN2 expression [1], the EC50 was greater than 50 µM and the “activity” value was “not active”.

Take `COc1cc2c(c(OC)c1OC)C(c1cc(C(N)=O)ccc1F)CC(=O)N2` (centres unmarked) [5i]: in the series with SMN2 expression [1], the concentration giving a half-maximal response (EC50) is greater than 50 µM and the “activity” value is “not active”.

For the molecule `COc1cc2c(c(OC)c1OC)C(c1cccc(Cl)c1Cl)CC(=O)N2` (centres unmarked) [5j], in the series on SMN2 expression [1], the concentration for a half-maximal effect (EC50) was greater than 50 µM and the “activity” value is “inactive”.

Take `COc1cc2c(c(OC)c1OC)C(c1ccc(Cl)cc1Cl)CC(=O)N2` (centres unmarked) [5k]: in the series on SMN2 expression [1], the EC50 is greater than 50 µM and the “activity” value was “inactive”.

Consider `COc1cc2c(c(OC)c1OC)C(c1ccc(F)c(F)c1)CC(=O)N2` (centres unmarked) [5l], for which, in the series with SMN2 expression [1], the EC50 was greater than 50 µM and the “activity” value was “inactive”.

For `COc1cc2c(c(OC)c1OC)C(c1ccc(Cl)c(Cl)c1)CC(=O)N2` (centres unmarked) [5m], in the series on SMN2 expression [1], the EC50 was greater than 50 µM and the “activity” value was “inactive”.

For `COc1cc2c(c(OC)c1OC)C(c1cc(Br)ccc1F)CC(=O)N2C` (centres unmarked) [6a], the “activity” value in the series on SMN2 expression [1] is “inactive”.

With `COc1cc2c(c(OC)c1OC)C(c1cc(Br)ccc1F)C(C)C(=O)N2` (centres unmarked) [6b], the “activity” value in the series with SMN2 expression [1] is “inactive”.

Consider `COc1cc2c(c(OC)c1OC)C(c1cc(Cl)ccc1F)NC(=O)N2` (centres unmarked) [9a], for which, in series [2], the “amount of exon 7 included transcripts” value is recorded as “corresponding increase” and the “amount of total SMN-luciferase reporter transcripts” value is on record as “increased”. In addition, in series [3], the “stability in mouse microsomes (in words)” value is given as “promising stability”. For the same molecule, the “SMN-luciferase protein expression from the SMN1-luciferase construct” value in series [4] is “increased SMN-luciferase protein expression”. Further, the “aqueous solubility (in words)” value in “aqueous solubility” is listed as “improved aqueous solubility”. Further, the “ability to right themselves” value with SMNΔ7 mice is listed as “increase in the ability to right themselves”. The “activity” value with SMN2 expression [1] was “improved potency and efficacy; also recorded: very promising activity”. Also, in the series with SMN2 expression [1] (secondary characterisation), the “SMN-luciferase protein expression from the SMN2-luciferase construct” value is “increased SMN-luciferase protein expression”.

In the case of `COc1cc2c(c(OC)c1OC)C(c1ccccc1F)N(C)C(=O)N2` (centres unmarked) [9b], in the series with SMN2 expression [1], the EC50 is 10 µM and the “activity” value was “less active; also recorded: partial, but not a complete, loss in activity”. Moreover, the Emax with SMN2 expression [1] (read-out: percent maximum increase in SMN2 expression) is 100%.

Take `CCCN1C(=O)Nc2cc(OC)c(OC)c(OC)c2C1c1cccc(Cl)c1` (centres unmarked) [9c]: the “activity” value with SMN2 expression [1] was “inactive; also recorded: partial, but not a complete, loss in activity”.

In the case of `COc1cc2c(c(OC)c1OC)C(c1cccc(F)c1)NC(=O)N2` (centres unmarked) [9d], in the series on SMN2 expression [1], the “activity” value was “retained some activity”.

`COc1cc2c(c(OC)c1OC)C(c1ccc(F)cc1)NC(=O)N2` (centres unmarked) [9e]: in the series with SMN2 expression [1], the “activity” value was “retained some activity”.

In the series with SMN2 expression [1], `COc1cc2c(c(OC)c1OC)C(c1ccccc1Cl)NC(=O)N2` (centres unmarked) [9f] displayed an EC50 greater than 50 µM.

For the molecule `COc1cc2c(c(OC)c1OC)C(c1ccc(Cl)cc1)NC(=O)N2` (centres unmarked) [9g], the “activity” value in the series with SMN2 expression [1] was “retained some activity”.

Turning to `COc1ccccc1C1NC(=O)Nc2cc(OC)c(OC)c(OC)c21` (centres unmarked) [9h], the 50% effective concentration (EC50) with SMN2 expression [1] was greater than 50 µM.

As to `COc1ccc(C2NC(=O)Nc3cc(OC)c(OC)c(OC)c32)cc1` (centres unmarked) [9j], the EC50 with SMN2 expression [1] is greater than 50 µM.

`COc1cc2c(c(OC)c1OC)C(c1cc(-c3ccccc3)ccc1F)NC(=O)N2` (centres unmarked) [9l]: in the series with SMN2 expression [1], the EC50 was greater than 50 µM and the “activity” value is “inactive”.

Take `COc1cc2c(c(OC)c1OC)C(c1cc(C#N)ccc1F)NC(=O)N2` (centres unmarked) [9m]: in the series with SMN2 expression [1], the EC50 is greater than 50 µM and the “activity” value was “inactive”.

On to `COc1cc2c(c(OC)c1OC)C(c1cc(F)ccc1F)NC(=O)N2` (centres unmarked) [9n], for which the “activity” value with SMN2 expression [1] was “less active”.

As for `COc1ccc(F)c(C2NC(=O)Nc3cc(OC)c(OC)c(OC)c32)c1` (centres unmarked) [9o], in the series on SMN2 expression [1], the EC50 is greater than 50 µM and the “activity” value is “inactive”.

With `COc1cc2c(c(OC)c1OC)C(c1ccc(Cl)cc1F)NC(=O)N2` (centres unmarked) [9p], the “activity” value with SMN2 expression [1] was “tolerated”.

Consider `COc1cc(Cl)ccc1C1NC(=O)Nc2cc(OC)c(OC)c(OC)c21` (centres unmarked) [9q], for which the “activity” value with SMN2 expression [1] is listed as “activity was restored”.

Consider `COc1ccc(Cl)cc1C1NC(=O)Nc2cc(OC)c(OC)c(OC)c21` (centres unmarked) [9r], for which, in the series on SMN2 expression [1], the “activity” value is given as “activity was restored”.

Take `CC(C)c1cc(C(=O)Nc2ccc(F)c(Cl)c2)no1` [compound 1]: in the series on SMN2 expression [5], the “increase in expression of SMN2” value is listed as 2 fold.

As to `COc1cc2c(c(OC)c1OC)C(c1cc(Br)ccc1F)CC(=O)N2` (centres unmarked) [compound 2], in the series on SMN2 expression [5], the “increase in expression of SMN2” value is listed as 2 fold.

For the molecule `COc1cc2[nH]c(=O)nc(-c3cc(Cl)ccc3F)c2c(OC)c1OC` [compound 13], in the series with SMN2 expression [1], the “activity” value was “inactive”.

For the molecule `COc1cc2c(c(OC)c1OC)C(c1cc(Cl)ccc1F)=NCC(=O)N2` [compound 14], in the series on SMN2 expression [1], the “activity” value was “retained potency similar to the lead 2, although its efficacy was reduced”.

For the molecule `COc1cc2c(c(OC)c1OC)C(c1cc(Cl)ccc1F)OC(=O)N2` (centres unmarked) [compound 16], in the series on SMN2 expression [1], the “activity” value is listed as “encouraging activity”.

With `COc1cc2c(c(OC)c1OC)C(c1cc(Cl)ccc1F)OCC(=O)N2` (centres unmarked) [compound 19], in series [3], the “stability in mouse microsomes (in words)” value is on record as “poor”. Besides, the “aqueous solubility (in words)” value in “aqueous solubility” was “improved aqueous solubility”. Moreover, the “activity” value with SMN2 expression [1] was “improved potency and efficacy”.

Regarding `COc1cc2c(c(OC)c1OC)C(c1cc(Cl)ccc1F)OCC(=O)N2C` (centres unmarked) [compound 21], in the series on SMN2 expression [1], the “activity” value is on record as “not tolerated”.

For the molecule `COc1cc2c(c(OC)c1OC)C(C)(c1cc(Cl)ccc1F)OCC(=O)N2` (centres unmarked) [compound 23], the “activity” value in the series with SMN2 expression [1] is given as “not tolerated”.

Values taken from paper PMC5701662 (Bioorganic & medicinal chemistry letters, 2017).
